Laboratory results as given in ChEMBL document CHEMBL4513216, “Probing the Open Global Health Chemical Diversity Library for Multistage-Active Starting Points for Next-Generation Antimalarials” (ACS Infect Dis, 2020).

test: Toxicity liver stage against HepG2, at 10uM; assay type: cell-based; set-up: test concentration 10 uM, cell line HepG2-A16-CD81EGFP; conditions: human, HepG2-A16-CD81EGFP cells; read-out: INHIBITION
In short: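 Uninfected HepG2-A16-CD81EGFP cells, 3 × 10^3 per well, 1536-well, plated on prespotted compound at 10 μM final, parasite-free screening media added to match infected plates; puromycin 10 μM positive, DMSO 0.5% negative; run in parallel with 48 h PbLuc assay at 37 °C, 5% CO2; viability by CellTiter-Glo luminescence, normalized to controls.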

Point of comparison: `CC(C)NC(=O)CCNC(=O)Nc1cnn(-c2ccccc2Cl)c1`, cytotoxicity at 10 µM 1.75%. Against it:
- COc1cc2cc(C(=O)O)n(C)c2c(OC)c1OC — higher, 12.8%
- CCN(C1CCS(=O)(=O)C1)S(=O)(=O)c1cccc2cc(C)cnc12 (configuration not stated) — lower, -11%
- OCc1ccc(OCC(F)(F)F)cc1 — lower, -11.9%
- Cc1nc2oc(C(=O)N3CCOCC3)c(N)c2c2c1CCCC2 — lower, -2.8%
- CC1CCN(C(=O)c2cn(-c3cc(N4CCOCC4)ncn3)cn2)CC1 — the same, 1.75%
- COc1ccc(CN2CCO[C@H]3CN(C(C)=O)CC[C@H]3C2=O)cc1 — lower, -138%
- CS(=O)(=O)N1CC[C@@H]2OC(COCC(=O)N3CCCC3)CC[C@@H]21 (some centres not stated) — lower, 1.56%
- COc1nn(C)c2c1CCCN(C(=O)c1ccc(C)c(F)c1)C2 — higher, 8.21%
- Cn1cc(C[C@H]2[C@H](O)CCN2C(=O)C2CCCC2)cn1 — lower, -3.49%
- CN(Cc1cn2c(n1)CN(C(=O)C1CCOCC1)CC2)Cc1ccco1 — lower, -1.46%
- O=C(CCc1nc2cccnc2[nH]1)NCc1ccc2c(c1)OCO2 — lower, 0.356%
- C[C@H]1C(=O)NC[C@H]2CN(Cc3ccccc3)C[C@H]21 — lower, 1.47%
- CCc1noc(C2CCCCN2C(=O)c2cccnc2)n1 (configuration not stated) — higher, 8.52%
- CC(=O)N1CCCC(c2ccnc(Nc3cnccn3)c2)C1 (configuration not stated) — higher, 9.37%
- CNc1cccc(C2CCN(C(C)=O)CC2)n1 — higher, 7.49%
- Cn1ncc(Cl)c1C(=O)N1CCC(c2nnsc2S(C)(=O)=O)CC1 — lower, -4.7%
- CN(C)S(=O)(=O)N1CCC(c2n[nH]cc2-c2ccnc(N)c2)C1 (configuration not stated) — higher, 8.81%
- Cc1ncc(C(=O)N2CCCC2(C)C(=O)N2CCOCC2)c(C)n1 (configuration not stated) — lower, -0.681%
- CC(=O)N1CCOC(c2c(C(=O)O)sc3ccccc23)C1 (configuration not stated) — higher, 5.76%
- Cc1c[nH]nc1C1CCN(C(=O)Cn2cccn2)C1 (configuration not stated) — higher, 3.09%
- CCc1ccccc1Nc1noc2c1CN(C(=O)C1CCCO1)CC2 (configuration not stated) — lower, -9.9%
- CN1CCN(C(=O)C2CCN(c3cccnn3)CC2)CC1 — lower, -0.353%
- CNc1cccc(C2CCN(C(=O)c3cccnc3)CC2)n1 — lower, -7.27%
- CO[C@H]1CN(Cc2cc(F)ccc2F)CC[C@@]12CCCO2 — lower, -8.49%
- COc1ccccc1-c1cc(C(=O)N(C)C)c2cnn(C)c2n1 — higher, 10.6%
- CC(=O)c1sc(Nc2ccc(Cl)cn2)nc1C — higher, 41.9%
- Cc1cc(-n2c(C)cn(CN(C)CC3CC3)c2=O)no1 — lower, -2.95%
- COCCC1(C(=O)NCCc2nncn2C2CC2)CCC1 — lower, -9.22%
- O=C(c1cscn1)N(CCCO)S(=O)(=O)c1cccs1 — lower, -11.3%
- O=C(Cc1ccon1)Nc1cncc(Br)c1O — higher, 7.06%
- Cc1nc(C)c(C(=O)N2Cc3cc(F)ccc3CC2C)o1 (configuration not stated) — higher, 6.07%
- CCC(C)(NC(=O)CCN1CCOC1=O)C(=O)OC (configuration not stated) — lower, -16%
- CC(C)C(=O)NCc1cc(Br)ccc1F — lower, -3.98%
- O=C(Nc1cc(C(F)(F)F)c[nH]c1=O)C1CCCO1 (configuration not stated) — lower, -0.37%
- COC(=O)CCNC(=O)c1ccc(OCc2ccccc2)nc1 — higher, 4.93%
- CCS(=O)(=O)NCC(=O)NC1(C)CCc2ccccc2C1 (configuration not stated) — higher, 2.22%
- OCCN(Cc1cccnc1)c1ccc(Br)cn1 — higher, 21.4%
- O=C(CN(Cc1cccc(F)c1)CC1CCCO1)N1CCCC1 (configuration not stated) — lower, -7.29%
- Cn1cccc1C(=O)OCCNC(=O)c1ccccc1 — higher, 14.7%
- COc1ccc(C(=O)Cn2cnnc2[S+](C)[O-])cc1Cl (configuration not stated) — lower, -8.17%
- Cc1cccc(CNC2CCN(CCc3ccncc3)CC2)c1C — lower, -9.04%
- COc1ncccc1NC(=O)N1CCC(C(=O)NC(C)C)CC1 — lower, -3.68%
- Cc1nn(C)c(C)c1OCC(=O)NCc1cccc(CO)c1 — lower, -7.73%
- Cc1ccc(F)c2c1N(C(=O)c1cn(CC(=O)N(C)C)nn1)CCC2 — lower, -9.17%
- O=C(Nc1ccccc1)NC1CCN(C2CCOC2)CC1 (configuration not stated) — higher, 7.76%
- Cc1[nH]ccc1C(=O)N(Cc1ccc(O)cc1)CC1CC1 — higher, 6.99%
- Cn1cc(C(=O)Nc2cccc(CCN3CCCC3)c2)ccc1=O — higher, 7.76%
- O=C(CC1CCCO1)NCCc1ccccc1Br (configuration not stated) — higher, 5.63%
- CC(C)N1CCN(C(=O)c2ccccc2NCc2cccnc2)CC1 — lower, -19.4%
- Cc1ccccc1N(CC(=O)NCCc1nnc2n1CCC2)S(C)(=O)=O — lower, -0.69%
- CC(C)(NC(=O)c1cnc(-c2ccccc2F)s1)C(N)=O — higher, 6.96%
- COc1ccccc1-c1csc(NC(=O)N2CCN(C)CC2C)n1 (configuration not stated) — lower, -3.24%
- O=C(CCCNC(=O)Nc1ccc(F)cc1F)Nc1cn[nH]c1 — higher, 9.19%
- CCOCC(=O)NCC(C)(O)c1cc(C)oc1C (configuration not stated) — higher, 1.85%
- Cc1nc(S(=O)(=O)N2CCC3(CCCCC3)C2)cn1C — lower, -4.2%
- Cc1cc(-c2nc(C3(NC(=O)OC(C)(C)C)CCC3)no2)on1 — higher, 5.98%
- CCN(c1ccc(C(=O)N(Cc2cnn(C)c2)C(C)C)cn1)C(C)C — higher, 16.2%
- Cc1cc(C(=O)N2CCS(=O)(=O)CC2)c(C)o1 — lower, -16.8%
- O=C(NCCCNCC1CNc2ccnn2C1)c1ccccc1 (configuration not stated) — lower, -1.48%
- COc1ccccc1OCC(=O)Nc1ncccc1OC(F)F — higher, 7.25%
- Cc1nc(Cn2c3c(ccc2=O)CC(NC(N)=O)CC3)cs1 (configuration not stated) — higher, 9.79%
- CC(=O)c1ccccc1-c1cc(C(=O)O)cc(S(=O)(=O)NC(C)C)c1 — lower, 0.476%
- Cc1nc(-c2ccncc2)ncc1C(C)NC(=O)C1=NN(C)C(=O)CC1 (configuration not stated) — lower, -0.205%
- O=C(CN1CCOCC1)N1CCC2(CCCN(C3CCOCC3)C2=O)C1 (configuration not stated) — lower, -129%
- O=C(NCC1(O)CCCCC1)c1coc(COc2cccc(F)c2)n1 — lower, -136%
- Cc1cc(C[C@@H]2COC[C@@H]2NC(=O)CCN2Cc3ccccc3C2)on1 — higher, 3.86%
- CCOCc1nc2c(c(N3CC=CC3)n1)CCN(CC1CC1)CC2 — lower, -21.2%
- Cc1ccccc1N1CC(C)N(Cc2ccc(C)c(F)c2F)CC1=O (configuration not stated) — lower, -1.66%
- CNC(=O)c1ccnc(CC2COc3c(cccc3OC)C2)c1 (configuration not stated) — higher, 3.77%
- Cc1cc(N2C[C@H](C3CC3)[C@@H](N)C2)nc(N2CCCCC2)n1 — lower, -15.6%
- Nc1nc(CCC(=O)N2C[C@@H](CN3CCCC3)C[C@H](CO)C2)n[nH]1 — lower, -0.445%
- CCN1CC2(CCC1=O)CCN(Cc1cccc(OC(F)F)c1)CC2 — lower, -16.5%
- O=C(CCN1CCCCO1)N1CCC(CO)(Cc2ccccc2)CC1 — higher, 7.26%
- c1ccc2c(c1)cnn2CCCNC1CCOC2(CCOCC2)C1 (configuration not stated) — lower, -7.35%
- O=C(NC1CCC1)c1cccc(S(=O)(=O)NCc2nc(C3CC3)no2)c1 — lower, -0.0264%
- Cc1cnn(C(C)C(=O)NCC2CCN(c3cnn(C)c(=O)c3)CC2)c1 (configuration not stated) — higher, 2.81%
- COc1ccc(N2CCN(Cc3noc(CC(C)C)n3)C(C)C2=O)cc1 (configuration not stated) — higher, 4.11%
- Cc1cc2ccccc2n1CCC(=O)N1CCC[C@H]1C(N)=O — lower, -0.338%
- O=C(NCC1CCS(=O)(=O)C1)c1ccc2cccc(Cl)c2n1 (configuration not stated) — lower, -10.1%
- CCc1cc(N(C)Cc2noc(C(C)C)n2)nc(N2CCOCC2)n1 — lower, 0.515%
- CC(C)N1CCC(CC(=O)N2CCCCC2CCn2cccn2)CC1 (configuration not stated) — lower, -3.77%
- O=C1CC2(CCCC2)CC(=O)N1Cc1nc2ncccn2n1 — higher, 2.49%
- c1ccc2c(c1)CC(Cc1cc(N3CCCC3)cnn1)CCO2 (configuration not stated) — lower, -5.5%
- CC(C)C(C)n1nccc1NC(=O)Cn1cnc2ccccc21 (configuration not stated) — higher, 10.8%
- COC(=O)c1cc2c(=O)[nH]c(=O)n(CCc3ccccc3)c2nc1C — lower, -4.74%
- COc1ccc([C@@H]2CN(c3cnccn3)C[C@H]2N(C)C)cc1 — higher, 6.55%
- Cn1ncc(NC(=O)c2noc3c2CCCC3)c1C(=O)N1CCCCC1 — lower, -13.4%
- COc1ccccc1CNC(=O)C[S+]([O-])Cc1cc(C)on1 (configuration not stated) — lower, -4.92%
- Cc1cnn(CC2CCCN2C(=O)c2c(C)noc2C(C)C)c1 (configuration not stated) — lower, -0.502%
- Cc1cnn(C2CCCN(C(=O)Cc3cn4ccsc4n3)C2)c1 (configuration not stated) — lower, -4.89%
- Cc1cc(C)n(CC2CCCN2C(=O)CCNc2ncccn2)n1 (configuration not stated) — lower, -2.31%
- CCc1noc(CNCCn2cc(C)cn2)n1 — lower, -2.54%
- CCC(O)CN1CCN(C(=O)c2ccc3c(c2)COC3)CC1 (configuration not stated) — lower, -6.58%
- c1cncc(-c2noc(CN3CCCC3Cn3cccn3)n2)c1 (configuration not stated) — lower, -4.74%
- Cc1cnn(CC2CCCN2C(=O)Cc2cccs2)c1 (configuration not stated) — lower, -0.704%
- Cc1ccc(C(=O)N2CCN(C(=O)Cc3ccccn3)CC2)c(C)c1 — lower, -4.74%
- CC(NC(=O)NCCCN(C)S(C)(=O)=O)c1cccnc1 (configuration not stated) — lower, -12.5%
- Cc1ccc(CNC(=O)CCNS(C)(=O)=O)cc1 — lower, -5.07%
- O=C(c1cnc(-c2ccccn2)s1)N1CCCC1Cn1cccn1 (configuration not stated) — lower, -5%
- COc1ccccc1C(=O)NC(CC(=O)O)c1cccs1 (configuration not stated) — lower, -0.337%
- CC(C)N1CCCCC1c1nc(N(C)C)ncc1I (configuration not stated) — lower, -3%
- CN(C)CCCN(Cc1cnn(C)c1)Cc1ccco1 — higher, 2.36%
- COCCN1C[C@@H]2CN(Cc3ccoc3)CCC[C@]2(C(=O)O)C1 — lower, -139%
- c1cncc(COCc2nnn3c2CN(Cc2ccsc2)CC3)c1 — higher, 6.4%
- O=C(NCc1cn2c(n1)CN(Cc1ccccn1)CC2)C1CCC1 — higher, 7.49%
- O=C([C@@H]1COC[C@H]2CN(C3CCOCC3)C[C@H]21)N1CCCO1 — lower, -3.2%
- CNC(=O)c1cc2c(nc1NCC1CC1)CCN(S(C)(=O)=O)CC2 — higher, 5.57%
- Cc1ccc(CN2Cc3nccn3CC(Cn3cncn3)C2)s1 (configuration not stated) — lower, -141%
- CC1CCC(n2cc3nc(N)[nH]cc-3c2=O)CC1 (configuration not stated) — lower, -0.0237%
- Cc1nc(=O)c(CC(=O)N2C[C@H]3CC[C@@H](C2)N(CC2CCC2)C3)c[nH]1 — lower, 1.43%
- CCC(C)NS(=O)(=O)c1ccc(C=Cc2onc(C)c2NC(C)=O)cc1 (configuration not stated) — lower, -10.7%
